Laboratory results: PMC9587871 (Asian Pacific Journal of Cancer Prevention : APJCP, 2022)
Several values for one entry are separate records, joined by “and”; a condition that tells them apart may be missing. Equal entries are not always repeated. Where two headings read alike, the source gives them in different places. One block for each molecule: values may come before it.

How the values were obtained:
[1] = DPPH radical scavenging assay; conditions: 30 minutes incubations; n=4
[2] = system: colorectal HT29 cancer cell line; test: SRB antiproliferative assay, HT29; format: cell-based
[3] = system: breast MCF7 cancer cell line; test: SRB antiproliferative assay, MCF7; format: cell-based
[4] = system: Leukaemia K562 cancer cell line; test: SRB antiproliferative assay, K562; format: cell-based
[5] = system: LPS-induced NO production in RAW 264.7 macrophages (Nitric oxide synthase); test: Griess assay of LPS-induced NO production in RAW 264.7 macrophages; format: cell-based; conditions: read-out: NOS- IC50 value, LPS-prompted RAW264.7 macrophages, 24h incubations, n=4
In short: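 LPS-stimulated RAW264.7 macrophages exposed to the test compound; NO read by Griess assay. IC50 calculated within the tested dose range. Indomethacin used as reference. Data are mean ± SD of 4 independent replicates.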

DPPH radical scavenging IC50 value [1]: (21.83±1.10) μg/mL
SMILES: O=C1O[C@H]([C@@H](O)CO)C(O)=C1O [Ascorbic acid]

SMILES: N.N.[Cl][Pt][Cl] [Cisplatin]
IC50 ([2]; read-out: Cytotoxicity (as of %Control) IC50 value, HT29, 72 h incubations, n=4): 45.1 ± 7.9 µM
IC50 ([2]; read-out: Cytotoxicity (as of %Control) IC50 value, HT29, 72 h incubations, n=4, listed as cisplatin): 45 µM
IC50 ([3]; read-out: Cytotoxicity (as of %Control) IC50 value, MCF7, 72 h incubations, n=4): 28.1 ± 4.4 µM
IC50 ([3]; read-out: Cytotoxicity (as of %Control) IC50 value, MCF7, 72 h incubations, n=4, listed as cisplatin): 28 µM
IC50 ([4]; read-out: Cytotoxicity (as of %Control) IC50 value, K562, 72 h incubations, n=4, NI is lack of cytotoxicity within the tested 0.1-200 μg/mL range): 180 ± 21 µM
IC50 ([4]; read-out: Cytotoxicity (as of %Control) IC50 value, K562, 72 h incubations, n=4, NI is lack of cytotoxicity within the tested 0.1-200 μg/mL range, listed as cisplatin): 180 µM

IC50 ([5]; Mus musculus, RAW264.7, 24 h): 120 µM and 42.8 µg/mL
IC50 [5]: 119 ± 3.02 µM
SMILES: COc1ccc2c(c1)c(CC(=O)O)c(C)n2C(=O)c1ccc(Cl)cc1 [Indomethacin]
